Measurements published in ChEMBL document CHEMBL1909598, “Synthesis of purine-scaffold fluorescent probes for heat shock protein 90 with use in flow cytometry and fluorescence microscopy” (Bioorg Med Chem Lett, 2011).
The source made the active and inactive calls. The calls are words filed in the database; no cut-off is given here.

Tests used:
[1] = tested on: MV4-11; assay: Drug uptake in human MV4-11 cells assessed as intracellular localization at 1 uM after 24 hrs by DAPI staining based confocal fluorescence microscopy; assay type: ADME, cell-based; settings: mv4-11, 24 h
Summary of the method: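 MV4-11 cells given 1 μM probe at 37°C for 24 h, then fixed. Cells stained with Na⁺/K⁺-ATPase α1 antibody plus Alexa Fluor 568 secondary as the surface marker. DAPI used to mark non-viable cells. Imaged by confocal microscopy.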

[2] = biological target: Receptor-type tyrosine-protein kinase FLT3 (Homo sapiens) (UniProt P36888); assay: Inhibition of Hsp90 in human MOLM13 cells assessed as FLT3 mutant degradation at 1 uM after 24 hrs using horseradish peroxidase by Western blot analysis; assay type: cell-based; settings: MOLM-13
Summary of the method: (§1)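 MOLM-13 cells treated with derivatives at 1 μM for 24 h. Steady-state mFLT3 and Raf-1 levels read by Western blot, with β-actin as the loading control.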

[3] = tested on: MOLM-13; assay: Drug uptake in human MOLM13 cells assessed as CD45 staining of cells at 1 uM after 1 hr using 7-AAD staining by flow cytometry analysis; assay type: ADME, cell-based; settings: molm-13, 1 h
[4] = tested on: MV4-11; assay: Drug uptake in human MV4-11 cells assessed as CD45 staining of cells at 1 uM after 30 mins using 7-AAD staining by flow cytometry analysis; assay type: ADME, cell-based; settings: mv4-11, 0.5 h
[5] = biological target: T1, Heat shock protein HSP90 (Homo sapiens) (UniProt P07900+P08238); assay: Inhibition of Hsp90 in human MOLM13 cells assessed as decrease in cell viability after 24 hrs using DAPI staining by flow cytometry analysis; assay type: cell-based; settings: MOLM-13
Summary of the method: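 MOLM-13 cells exposed to derivatives at 1 μM, 37°C, 24 h. Viability scored by DAPI exclusion.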

[6] = biological target: T1, Heat shock protein HSP90 (Homo sapiens); assay: Binding affinity to Hsp90 in human MOLM13 cells assessed as staining of live cells at 1 uM after 4 hrs using DAPI staining by flow cytometry analysis; assay type: cell-based; settings: MOLM-13
Summary of the method: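 MOLM-13 cells exposed to each fluorescent derivative at 1 μM, 37°C, 4 h. Binding to live cells (DAPI negative) read by flow cytometry as mean fluorescence intensity.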

[7] = Drug uptake in human lymphocytes assessed as CD45 staining of cells at 1 uM after 1 hr using 7-AAD staining by flow cytometry analysis; assay type: ADME, cell-based; settings: lymphocyte
[8] = biological target: T1, Heat shock protein HSP90 (Homo sapiens); assay: Inhibition of Hsp90 in human MOLM13 cells assessed as Raf1 degradation at 1 uM after 24 hrs using horseradish peroxidase by Western blot analysis; assay type: cell-based; settings: MOLM-13; summary of the method: as §1

Receptor-type tyrosine-protein kinase FLT3 (Homo sapiens), sequence (P36888 whole entry): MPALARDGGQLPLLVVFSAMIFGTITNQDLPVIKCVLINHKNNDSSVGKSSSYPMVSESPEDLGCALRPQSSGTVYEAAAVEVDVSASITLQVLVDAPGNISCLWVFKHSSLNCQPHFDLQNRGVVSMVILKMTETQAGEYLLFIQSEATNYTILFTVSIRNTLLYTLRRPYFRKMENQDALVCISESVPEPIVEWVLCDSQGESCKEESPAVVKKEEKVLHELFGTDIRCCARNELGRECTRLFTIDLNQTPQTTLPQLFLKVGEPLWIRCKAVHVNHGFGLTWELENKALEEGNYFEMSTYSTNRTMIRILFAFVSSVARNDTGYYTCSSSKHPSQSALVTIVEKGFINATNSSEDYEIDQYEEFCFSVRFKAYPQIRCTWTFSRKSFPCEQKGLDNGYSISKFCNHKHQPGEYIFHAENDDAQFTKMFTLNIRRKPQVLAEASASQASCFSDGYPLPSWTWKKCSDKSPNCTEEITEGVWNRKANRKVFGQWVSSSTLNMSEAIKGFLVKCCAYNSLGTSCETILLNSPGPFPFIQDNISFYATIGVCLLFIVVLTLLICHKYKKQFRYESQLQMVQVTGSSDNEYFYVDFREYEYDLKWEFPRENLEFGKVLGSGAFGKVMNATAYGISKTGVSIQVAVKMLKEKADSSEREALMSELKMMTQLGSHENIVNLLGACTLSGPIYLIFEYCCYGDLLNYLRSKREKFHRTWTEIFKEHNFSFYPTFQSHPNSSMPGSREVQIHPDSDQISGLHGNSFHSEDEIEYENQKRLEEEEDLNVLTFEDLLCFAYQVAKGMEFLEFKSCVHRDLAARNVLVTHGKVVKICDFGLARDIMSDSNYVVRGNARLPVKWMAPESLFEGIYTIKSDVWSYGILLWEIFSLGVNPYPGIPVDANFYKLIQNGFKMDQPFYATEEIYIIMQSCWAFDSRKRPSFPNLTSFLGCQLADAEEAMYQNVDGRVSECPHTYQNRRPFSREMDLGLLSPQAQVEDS

| Drug uptake [1] | inhibition [2] | Drug uptake [3] | Drug uptake [4] | Activity [6] | Drug uptake [7] | inhibition [8] | Compound | inhibition [5] |
| --- | --- | --- | --- | --- | --- | --- | --- | --- |
| Active | Active | Active | Active | Active | Not Active | Active | CC(C)N(CCCn1c(Sc2cc3c(cc2I)OCO3)nc2c(N)ncnc21)C(=S)Nc1ccc(-c2c3ccc(=O)cc-3oc3cc(O)ccc23)c(C(=O)O)c1 | Active |
| Active | Active | – | – | Active | – | Active | Nc1ncnc2c1nc(Sc1cc3c(cc1I)OCO3)n2CCCNCCCCCCNc1ccc([N+](=O)[O-])c2nonc12 | Active |
